Experiments:
[1] = molecular target: Histone deacetylase 3/NCoR1 (Homo sapiens, UniProt O15379); test: Inhibition of GST-tagged recombinant human HDAC3/NcoR1 enzyme using flurogenic Ac-LeuGlyLys (Ac)-AMC as substrate after 15 to 30 mins; type: protein-complex assay
Histone deacetylase 2 = Histone deacetylase 2 (Homo sapiens, UniProt Q92769); test: Inhibition of recombinant human HDAC2 enzyme using flurogenic Ac-LeuGlyLys (Ac)-AMC as substrate after 15 to 30 mins
Histone deacetylase 8 = molecular target: T1, Histone deacetylase 8 (Homo sapiens, UniProt Q9BY41); test: Inhibition of recombinant human HDAC8 enzyme using Ac-LeuGlyLys (tfa)-AMC as substrate after 15 to 30 mins
T1 sequence (Q9BY41 whole entry): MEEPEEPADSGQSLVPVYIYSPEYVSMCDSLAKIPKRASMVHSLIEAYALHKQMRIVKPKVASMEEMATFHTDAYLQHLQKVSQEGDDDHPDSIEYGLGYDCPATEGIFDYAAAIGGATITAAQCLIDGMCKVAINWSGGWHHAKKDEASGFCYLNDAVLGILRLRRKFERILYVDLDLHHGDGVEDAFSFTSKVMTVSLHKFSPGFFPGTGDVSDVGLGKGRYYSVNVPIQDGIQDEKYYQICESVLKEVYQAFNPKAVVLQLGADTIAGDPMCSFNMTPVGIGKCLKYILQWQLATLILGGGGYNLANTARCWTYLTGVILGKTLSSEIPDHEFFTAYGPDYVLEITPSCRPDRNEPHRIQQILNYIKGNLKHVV

Histone deacetylase 1 = Histone deacetylase 1 (Homo sapiens, UniProt Q13547); test: Inhibition of recombinant human HDAC1 enzyme using flurogenic Ac-LeuGlyLys (Ac)-AMC as substrate after 15 to 30 mins
[2] = molecular target: T2, Protein deacetylase HDAC6 (Homo sapiens) (UniProt Q9UBN7); test: Inhibition of recombinant human HDAC6 enzyme using flurogenic Ac-LeuGlyLys (Ac)-AMC as substrate at 50 uM after 15 to 30 mins
T2 sequence (whole entry): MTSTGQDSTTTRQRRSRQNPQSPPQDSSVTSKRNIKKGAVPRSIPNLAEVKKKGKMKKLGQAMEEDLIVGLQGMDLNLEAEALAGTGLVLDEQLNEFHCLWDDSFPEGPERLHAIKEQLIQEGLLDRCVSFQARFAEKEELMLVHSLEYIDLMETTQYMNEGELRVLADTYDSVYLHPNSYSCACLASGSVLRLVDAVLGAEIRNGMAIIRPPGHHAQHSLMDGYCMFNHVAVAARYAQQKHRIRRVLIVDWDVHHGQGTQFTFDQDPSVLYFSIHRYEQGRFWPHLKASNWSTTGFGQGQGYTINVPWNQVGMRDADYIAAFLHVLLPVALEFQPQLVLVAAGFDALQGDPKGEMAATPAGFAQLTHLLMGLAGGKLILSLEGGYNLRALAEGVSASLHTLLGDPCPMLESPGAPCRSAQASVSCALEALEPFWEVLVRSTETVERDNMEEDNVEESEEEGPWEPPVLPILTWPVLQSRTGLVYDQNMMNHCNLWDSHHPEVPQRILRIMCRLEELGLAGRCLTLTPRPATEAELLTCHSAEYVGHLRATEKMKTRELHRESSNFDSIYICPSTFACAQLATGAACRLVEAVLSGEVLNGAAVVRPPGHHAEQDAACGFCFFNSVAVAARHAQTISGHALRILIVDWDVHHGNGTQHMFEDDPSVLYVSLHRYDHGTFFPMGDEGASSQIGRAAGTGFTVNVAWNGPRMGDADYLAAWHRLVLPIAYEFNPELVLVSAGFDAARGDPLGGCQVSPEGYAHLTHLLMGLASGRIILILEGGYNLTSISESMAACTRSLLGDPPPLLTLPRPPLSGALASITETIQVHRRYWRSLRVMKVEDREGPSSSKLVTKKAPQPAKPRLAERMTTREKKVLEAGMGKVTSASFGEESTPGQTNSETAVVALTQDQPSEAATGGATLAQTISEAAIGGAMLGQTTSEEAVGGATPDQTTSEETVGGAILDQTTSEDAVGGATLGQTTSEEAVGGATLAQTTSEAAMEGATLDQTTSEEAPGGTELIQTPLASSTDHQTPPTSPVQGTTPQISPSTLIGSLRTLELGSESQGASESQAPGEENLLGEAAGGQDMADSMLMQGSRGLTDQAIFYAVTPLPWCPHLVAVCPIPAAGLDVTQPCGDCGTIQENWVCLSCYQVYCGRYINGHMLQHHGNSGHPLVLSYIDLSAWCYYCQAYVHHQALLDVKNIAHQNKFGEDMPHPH
Summary of the method: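 The single-point screen used HDAC6 at 60 ng/well, 50 μM compound and 80 μM Ac-Leu-Gly-Lys(Ac)-AMC in pH 8.0 Tris buffer with 0.5 mg/mL BSA, incubated 30 min at 37 °C. Trypsin (0.4 mg/mL) was added for 15–30 min at room temperature, and fluorescence was read at 360/460 nm. Each result came from two or more assays run in duplicate.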

Histone deacetylase 11 = molecular target: T3, Histone deacetylase 11 (Homo sapiens, UniProt Q96DB2); test: Inhibition of recombinant human HDAC11 enzyme using Ac-LeuGlyLys(Ac)-AMC as substrate after 15 to 30 mins
T3 sequence (Q96DB2 whole entry): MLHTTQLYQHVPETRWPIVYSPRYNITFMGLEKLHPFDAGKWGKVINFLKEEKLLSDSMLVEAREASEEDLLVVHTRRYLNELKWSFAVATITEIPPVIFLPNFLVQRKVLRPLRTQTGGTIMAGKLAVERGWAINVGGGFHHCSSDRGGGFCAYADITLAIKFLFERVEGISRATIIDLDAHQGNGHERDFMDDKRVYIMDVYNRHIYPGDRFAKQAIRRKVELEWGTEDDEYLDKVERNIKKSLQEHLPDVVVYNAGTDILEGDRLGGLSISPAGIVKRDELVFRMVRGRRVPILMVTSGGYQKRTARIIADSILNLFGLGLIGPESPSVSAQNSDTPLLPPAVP

[3] = molecular target: T4, Polyamine deacetylase HDAC10 (Homo sapiens) (UniProt Q969S8); test: Inhibition of recombinant human HDAC10 enzyme using tetrapeptide Ac-ArgThr-Lys(Ac)Lys(Ac)-AMC as substrate at 50 uM after 15 to 30 mins
T4 sequence (whole entry): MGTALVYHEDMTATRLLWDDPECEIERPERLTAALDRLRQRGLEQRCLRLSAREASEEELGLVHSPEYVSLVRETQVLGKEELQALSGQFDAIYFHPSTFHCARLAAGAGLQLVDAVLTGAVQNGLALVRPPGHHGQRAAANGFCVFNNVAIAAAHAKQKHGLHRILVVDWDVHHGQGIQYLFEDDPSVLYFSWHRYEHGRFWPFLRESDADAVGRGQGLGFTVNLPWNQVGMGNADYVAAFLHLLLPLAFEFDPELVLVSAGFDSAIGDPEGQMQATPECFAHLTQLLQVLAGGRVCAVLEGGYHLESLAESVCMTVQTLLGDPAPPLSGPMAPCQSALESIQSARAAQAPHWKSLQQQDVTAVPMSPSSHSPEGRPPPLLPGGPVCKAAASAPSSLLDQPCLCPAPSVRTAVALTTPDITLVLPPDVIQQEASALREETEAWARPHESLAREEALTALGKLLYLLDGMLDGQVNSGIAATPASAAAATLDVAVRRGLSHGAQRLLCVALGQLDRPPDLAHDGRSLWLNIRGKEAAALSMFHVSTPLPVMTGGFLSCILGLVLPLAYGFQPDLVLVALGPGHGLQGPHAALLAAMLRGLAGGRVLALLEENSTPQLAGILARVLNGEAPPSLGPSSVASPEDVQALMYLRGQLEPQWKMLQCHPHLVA
Summary of the method: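 Recombinant human HDAC10 (500 ng/well) was screened at 50 μM compound, with 100 μM of the Lys(Ac)-Lys(Ac)-AMC tetrapeptide substrate, in Tris-HCl pH 8.0 buffer with NaCl, KCl, MgCl2 and 0.5 mg/mL BSA. Plates were incubated 30 min at 37 °C, then developed with trypsin (0.4 mg/mL) for 15–30 min at room temperature and read at ex 360/em 460 nm. There were at least two assays in duplicate.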

[4] = molecular target: Histone deacetylase 3/NCoR1 (Homo sapiens) (UniProt O15379+O75376); details: 50 uM
[5] = molecular target: T5, Histone deacetylase 8 (Homo sapiens) (UniProt Q9BY41); test: Inhibition of recombinant human HDAC8 enzyme using Ac-LeuGlyLys (tfa)-AMC as substrate at 50 uM after 15 to 30 mins
T5 sequence (whole entry): T1 sequence (Q9BY41 whole entry)
Summary of the method: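 HDAC8 (5 ng/well) was incubated 30 min at 37 °C with 50 μM compound and 400 μM trifluoroacetylated substrate Ac-Leu-Gly-Lys(Tfa)-AMC in Tris-HCl pH 8.0 buffer with NaCl, KCl, MgCl2 and BSA. Trypsin (0.4 mg/mL) development ran 15–30 min at room temperature, with a 360/460 nm read-out. There were at least two separate duplicate assays.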

[6] = molecular target: T6, Histone deacetylase 11 (Homo sapiens) (UniProt Q96DB2); test: Inhibition of recombinant human HDAC11 enzyme using Ac-LeuGlyLys(Ac)-AMC as substrate at 50 uM after 15 to 30 mins
T6 sequence (whole entry): T3 sequence (Q96DB2 whole entry)
Summary of the method: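 HDAC11 (500 ng/well) was tested at a single 50 μM peptide concentration with 80 μM Ac-Leu-Gly-Lys(Ac)-AMC in Tris-HCl pH 8.0 buffer containing BSA, for 30 min at 37 °C. Trypsin development (0.4 mg/mL, 15–30 min, room temperature) released AMC, read at ex 360/em 460 nm. […] There were at least two assays in duplicate.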

[7] = molecular target: T7, Protein deacetylase HDAC6 (Homo sapiens, UniProt Q9UBN7); test: Inhibition of recombinant human HDAC6 enzyme using flurogenic Ac-LeuGlyLys (Ac)-AMC as substrate after 15 to 30 mins
T7 sequence (Q9UBN7 whole entry): T2 sequence (whole entry)

[8] = molecular target: T8, Polyamine deacetylase HDAC10 (Homo sapiens, UniProt Q969S8); test: Inhibition of recombinant human HDAC10 enzyme using tetrapeptide Ac-ArgThr-Lys(Ac)Lys(Ac)-AMC as substrate after 15 to 30 mins
T8 sequence (Q969S8 whole entry): T4 sequence (whole entry)

Histone deacetylase 1, sequence (Q13547 whole entry): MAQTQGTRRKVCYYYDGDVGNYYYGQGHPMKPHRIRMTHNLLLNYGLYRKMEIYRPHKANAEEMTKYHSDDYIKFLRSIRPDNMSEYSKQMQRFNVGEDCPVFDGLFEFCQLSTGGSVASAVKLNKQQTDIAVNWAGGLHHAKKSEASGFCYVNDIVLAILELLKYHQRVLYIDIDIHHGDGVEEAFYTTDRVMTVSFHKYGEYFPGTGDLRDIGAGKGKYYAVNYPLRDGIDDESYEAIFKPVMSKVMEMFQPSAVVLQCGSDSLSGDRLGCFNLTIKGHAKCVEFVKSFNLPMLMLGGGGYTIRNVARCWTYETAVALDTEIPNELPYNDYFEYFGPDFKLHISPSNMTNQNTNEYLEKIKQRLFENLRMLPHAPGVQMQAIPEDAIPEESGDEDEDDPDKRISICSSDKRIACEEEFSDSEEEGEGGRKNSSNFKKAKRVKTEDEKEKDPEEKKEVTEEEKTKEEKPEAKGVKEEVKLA
Histone deacetylase 3/NCoR1, sequence (O15379 whole entry): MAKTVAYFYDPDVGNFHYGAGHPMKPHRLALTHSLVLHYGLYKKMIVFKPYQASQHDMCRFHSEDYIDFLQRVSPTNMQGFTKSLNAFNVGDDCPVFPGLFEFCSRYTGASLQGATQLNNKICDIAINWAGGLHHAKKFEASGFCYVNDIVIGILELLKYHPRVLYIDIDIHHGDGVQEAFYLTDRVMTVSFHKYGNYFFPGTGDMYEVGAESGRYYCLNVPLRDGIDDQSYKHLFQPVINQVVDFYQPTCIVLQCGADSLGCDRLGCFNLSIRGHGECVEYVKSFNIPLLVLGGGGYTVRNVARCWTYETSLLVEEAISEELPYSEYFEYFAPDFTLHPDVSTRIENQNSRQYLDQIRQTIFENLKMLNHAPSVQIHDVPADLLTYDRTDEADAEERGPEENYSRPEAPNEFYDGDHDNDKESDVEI
Histone deacetylase 3/NCoR1, sequence (O75376 whole entry, further chain): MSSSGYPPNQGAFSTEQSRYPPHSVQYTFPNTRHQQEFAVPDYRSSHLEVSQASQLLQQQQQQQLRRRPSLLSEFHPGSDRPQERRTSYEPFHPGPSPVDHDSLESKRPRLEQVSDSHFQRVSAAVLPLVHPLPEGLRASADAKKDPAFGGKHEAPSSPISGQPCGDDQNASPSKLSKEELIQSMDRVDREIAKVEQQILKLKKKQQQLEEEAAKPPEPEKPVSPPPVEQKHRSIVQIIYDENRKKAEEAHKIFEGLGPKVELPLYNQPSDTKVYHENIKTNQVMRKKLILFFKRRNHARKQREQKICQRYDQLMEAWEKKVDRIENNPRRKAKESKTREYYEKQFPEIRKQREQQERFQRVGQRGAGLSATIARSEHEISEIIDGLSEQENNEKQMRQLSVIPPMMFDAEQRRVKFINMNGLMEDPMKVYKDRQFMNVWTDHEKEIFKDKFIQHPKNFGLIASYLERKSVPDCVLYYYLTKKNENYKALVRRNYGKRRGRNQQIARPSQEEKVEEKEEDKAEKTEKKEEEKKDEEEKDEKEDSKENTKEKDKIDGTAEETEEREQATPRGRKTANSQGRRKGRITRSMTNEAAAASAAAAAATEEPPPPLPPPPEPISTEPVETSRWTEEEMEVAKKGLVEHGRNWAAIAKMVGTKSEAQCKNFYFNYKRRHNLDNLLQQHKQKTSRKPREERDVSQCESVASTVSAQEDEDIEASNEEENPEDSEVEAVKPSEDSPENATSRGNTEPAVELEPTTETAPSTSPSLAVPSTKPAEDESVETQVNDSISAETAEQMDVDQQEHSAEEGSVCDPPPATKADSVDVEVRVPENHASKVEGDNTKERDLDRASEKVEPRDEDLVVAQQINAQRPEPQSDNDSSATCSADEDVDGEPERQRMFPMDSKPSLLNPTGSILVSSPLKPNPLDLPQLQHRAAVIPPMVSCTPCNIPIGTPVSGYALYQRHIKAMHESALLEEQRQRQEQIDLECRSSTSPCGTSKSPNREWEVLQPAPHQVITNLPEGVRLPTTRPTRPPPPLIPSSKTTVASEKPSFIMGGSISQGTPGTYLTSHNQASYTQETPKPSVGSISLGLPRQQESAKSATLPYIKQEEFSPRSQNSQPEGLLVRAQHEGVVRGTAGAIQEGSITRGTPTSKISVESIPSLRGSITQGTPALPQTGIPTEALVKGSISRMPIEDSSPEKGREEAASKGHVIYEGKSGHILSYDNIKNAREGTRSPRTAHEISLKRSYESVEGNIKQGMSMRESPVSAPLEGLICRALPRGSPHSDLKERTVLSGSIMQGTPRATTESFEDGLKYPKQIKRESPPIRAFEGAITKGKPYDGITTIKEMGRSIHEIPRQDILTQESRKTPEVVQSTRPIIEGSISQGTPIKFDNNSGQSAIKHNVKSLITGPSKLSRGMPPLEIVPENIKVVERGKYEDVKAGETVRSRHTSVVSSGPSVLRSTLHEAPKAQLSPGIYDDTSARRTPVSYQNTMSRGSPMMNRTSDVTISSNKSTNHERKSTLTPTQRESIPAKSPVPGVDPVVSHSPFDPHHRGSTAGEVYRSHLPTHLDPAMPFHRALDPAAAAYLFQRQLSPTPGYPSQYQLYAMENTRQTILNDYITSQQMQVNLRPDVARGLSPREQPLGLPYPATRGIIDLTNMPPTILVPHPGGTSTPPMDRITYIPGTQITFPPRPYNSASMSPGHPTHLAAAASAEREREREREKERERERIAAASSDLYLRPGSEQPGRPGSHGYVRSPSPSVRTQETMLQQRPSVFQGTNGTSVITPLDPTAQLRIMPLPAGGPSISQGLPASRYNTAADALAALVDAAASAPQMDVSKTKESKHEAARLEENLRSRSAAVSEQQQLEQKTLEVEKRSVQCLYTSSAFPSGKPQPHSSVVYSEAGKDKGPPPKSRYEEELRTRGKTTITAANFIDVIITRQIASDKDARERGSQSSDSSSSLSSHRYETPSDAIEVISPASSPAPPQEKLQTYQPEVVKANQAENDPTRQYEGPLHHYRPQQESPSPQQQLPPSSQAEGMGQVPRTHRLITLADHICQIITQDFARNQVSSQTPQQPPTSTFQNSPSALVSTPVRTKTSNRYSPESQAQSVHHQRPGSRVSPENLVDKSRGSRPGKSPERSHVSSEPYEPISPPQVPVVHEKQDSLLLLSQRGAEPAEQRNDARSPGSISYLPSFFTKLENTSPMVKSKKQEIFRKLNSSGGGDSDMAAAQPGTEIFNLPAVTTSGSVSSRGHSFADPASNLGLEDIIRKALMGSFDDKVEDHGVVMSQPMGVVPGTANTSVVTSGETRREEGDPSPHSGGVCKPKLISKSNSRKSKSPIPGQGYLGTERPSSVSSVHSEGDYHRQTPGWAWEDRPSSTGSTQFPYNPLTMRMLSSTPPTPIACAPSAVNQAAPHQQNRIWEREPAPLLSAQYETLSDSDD
Histone deacetylase 2, sequence (Q92769 whole entry): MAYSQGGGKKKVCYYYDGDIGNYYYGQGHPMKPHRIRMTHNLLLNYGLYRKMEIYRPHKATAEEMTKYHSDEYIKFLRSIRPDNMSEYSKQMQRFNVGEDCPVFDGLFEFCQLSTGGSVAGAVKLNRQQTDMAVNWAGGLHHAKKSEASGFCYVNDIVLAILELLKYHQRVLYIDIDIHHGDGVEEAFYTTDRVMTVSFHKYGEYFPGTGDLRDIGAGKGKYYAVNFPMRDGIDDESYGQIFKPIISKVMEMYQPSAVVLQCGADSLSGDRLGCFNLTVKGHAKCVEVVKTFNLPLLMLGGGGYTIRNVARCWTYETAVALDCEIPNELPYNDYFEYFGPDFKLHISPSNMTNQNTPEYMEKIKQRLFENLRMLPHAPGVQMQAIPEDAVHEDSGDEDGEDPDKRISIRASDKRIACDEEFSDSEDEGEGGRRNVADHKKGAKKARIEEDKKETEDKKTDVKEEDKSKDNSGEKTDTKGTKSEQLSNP

Structure (SMILES): CC(C)[C@H]1NC(=O)[C@@H](C)[C@@H](C/C=C\CCC(N)=O)NC(=O)[C@@H](Cc2ccccc2)NC(=O)[C@@H](C)NC1=O [AZUMAMIDE A]
- Ki [1]: 3.2 µM
- Ki (Histone deacetylase 2): > 5 µM
- Ki (Histone deacetylase 8): > 5 µM
- Ki (Histone deacetylase 1): > 5000 nM
- inhibition [2]: < 50%
- Ki (Histone deacetylase 11): > 5 µM
- inhibition [3]: < 50%

Structure (SMILES): CC(C)[C@H]1NC(=O)[C@@H](C)[C@H](C/C=C\CCC(=O)O)NC(=O)[C@@H](Cc2ccccc2)NC(=O)[C@@H](C)NC1=O
- inhibition [4]: < 50%
- inhibition [5]: < 50%
- inhibition [2]: < 50%
- inhibition [6]: < 50%
- inhibition [3]: < 50%

Structure (SMILES): CC(C)[C@H]1NC(=O)[C@H](C)[C@@H](C/C=C\CCC(=O)O)NC(=O)[C@@H](Cc2ccccc2)NC(=O)[C@@H](C)NC1=O
- inhibition [4]: < 50%
- inhibition [5]: < 50%
- inhibition [2]: < 50%
- inhibition [6]: < 50%
- inhibition [3]: < 50%

Structure (SMILES): CC(C)[C@H]1NC(=O)[C@@H](C)[C@@H](C/C=C\CCC(=O)O)NC(=O)[C@@H](Cc2ccc(O)cc2)NC(=O)[C@@H](C)NC1=O [AZUMAMIDE C]
- Ki [1]: 0.014 µM
- Ki (Histone deacetylase 2): 0.04 µM
- Ki [7]: 2 µM
- Ki (Histone deacetylase 8): > 5 µM
- Ki (Histone deacetylase 1): 32 nM
- Ki (Histone deacetylase 11): 0.035 µM
- Ki [8]: 0.01 µM

Structure (SMILES): CC(C)[C@H]1NC(=O)[C@@H](C)[C@@H](C/C=C\CCC(N)=O)NC(=O)[C@@H](Cc2ccc(O)cc2)NC(=O)[C@@H](C)NC1=O [AZUMAMIDE B]
- Ki [1]: 3 µM
- Ki (Histone deacetylase 2): 3 µM
- inhibition [5]: < 50%
- Ki (Histone deacetylase 1): 5000 nM
- inhibition [2]: < 50%
- Ki (Histone deacetylase 11): > 5 µM
- inhibition [3]: < 50%

Structure (SMILES): C[C@@H]1C(=O)N[C@H](C)C(=O)N[C@H](C)C(=O)N[C@H](Cc2ccccc2)C(=O)N[C@@H]1C/C=C\CCC(N)=O [AZUMAMIDE D]
- Ki [1]: 3.7 µM
- Ki (Histone deacetylase 2): > 5 µM
- inhibition [5]: < 50%
- Ki (Histone deacetylase 1): > 5000 nM
- inhibition [2]: < 50%
- Ki (Histone deacetylase 11): > 5 µM
- inhibition [3]: < 50%

Structure (SMILES): C/C=C1\NC(=O)[C@H]2CSSCC/C=C/[C@H](CC(=O)N[C@H](C(C)C)C(=O)N2)OC(=O)[C@H](C(C)C)NC1=O [ROMIDEPSIN]
- Ki (Histone deacetylase 1): 0.002 nM

Structure (SMILES): CC(C)[C@H]1NC(=O)[C@@H](C)[C@@H](C/C=C\CCC(=O)O)NC(=O)[C@@H](Cc2ccccc2)NC(=O)[C@@H](C)NC1=O [AZUMAMIDE E]
- Ki [1]: 0.025 µM
- Ki [7]: > 5 µM
- Ki (Histone deacetylase 8): 4.4 µM
- Ki (Histone deacetylase 11): 0.06 µM
- Ki [8]: 0.02 µM

From ChEMBL document CHEMBL2417416, “Total synthesis and full histone deacetylase inhibitory profiling of Azumamides A-E as well as β²- epi-Azumamide E and β³-epi-Azumamide E” (J Med Chem, 2013)
